Test results reported in article PMC8359281 (Clinical Pharmacology in Drug Development, 2020).

Experiments:
[1] = PK of ACTH1-24 after synthetic ACTH1-24 depot, phase 1 study; type: in vivo, human; conditions: postdosing of synthetic ACTH1-24 depot
free cortisol = type: in vivo, human; conditions: oral methylprednisolone 16 mg once daily
Procedure, shortened: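 In a single-centre, open-label, parallel-group study, healthy adults (18-50 years, BMI 18.5-30 kg/m2, 51-99 kg, confined on site) took methylprednisolone orally at 16 mg once daily for 15 days. The dose was then tapered to 8 mg daily for 2 days and 4 mg daily for 2 days. Blood for plasma free cortisol was drawn predose and 0.25–24 h postdose on days 1 and 15.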

[2] = cited from earlier work
[3] = tested on: free steroidogenic exposure; assay: Steroidogenic exposure and methylprednisolone/prednisone dose equivalence; type: in vivo, human; conditions: methylprednisolone 16 mg once daily; derived by equation 2 (5 × AUCτ + AUECτ)
Procedure, shortened: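 Steady-state data came from day 15 of oral methylprednisolone at 16 mg once daily. Free methylprednisolone AUCτ (noncompartmental) and free cortisol AUECτ over one dosing interval were combined by integrating the per-timepoint free steroidogenic concentration equation. Weekly free cortisol exposure was converted to methylprednisolone-equivalent dose, assuming dose-proportionality. Prednisone equivalents used a coefficient of 1.25.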

Molecule | time by which plasma concentrations fell below the quantification limit [1] | endogenous cortisol after administration (free cortisol) | potency of systemic action relative to cortisol [2] | free steroidogenic exposure at steady state (AUECτSG) [3]
ACTH1-24: the first 24 amino acids of adrenocorticotropic hormone; analyte measured in plasma after synthetic ACTH1-24 depot | < 24 h |  |  | 
C[C@H]1C[C@@H]2[C@H]([C@@H](O)C[C@@]3(C)[C@H]2CC[C@]3(O)C(=O)CO)[C@@]2(C)C=CC(=O)C=C12 [methylprednisolone] |  | negligible | 5 times | 305 ng·h/mL
